For experiment [1], the system named is Aspergillus fumigatus. As to the kind of experiment: Antimicrobial activity against Aspergillus fumigatus ATCC 90906. Format: functional, organism-based.
The subject of experiment [2] is Cryptococcus neoformans. As to the kind of experiment: Antimicrobial activity against Cryptococcus neoformans ATCC 90113. Format: functional, organism-based.
The subject of experiment [3] is Candida albicans. Briefly: Antimicrobial activity against Candida albicans ATCC 90028. Format: functional, organism-based.
Experiment [4] has as its system Mycobacterium intracellulare. As to the kind of experiment: Antimicrobial activity against Mycobacterium intracellular ATCC 23068. Format: functional, organism-based.
Experiment [5] concerns Fusarium proliferatum. Briefly: Antimicrobial activity against Fusarium proliferatum at 3 uM after 72 hrs by microtiter assay. Format: functional. The method, boiled down: (§1)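 96-well microdilution broth assay with conidia (3 × 10^5 conidia/mL, harvested from 7-day PDA cultures and filtered) against F. oxysporum, F. proliferatum and F. solani at 0.3, 3 and 30 µM. Plates were held at 24 ± 1 °C under a 12 h photoperiod. Growth was read at 620 nm at 24, 48 and 72 h and reported as percent inhibition from mean absorbance with standard error.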

Experiment [6] has as its system Fusarium proliferatum. As to the kind of experiment: Antimicrobial activity against Fusarium proliferatum at 30 uM after 72 hrs by microtiter assay. Format: functional. In a few lines:
as §1

The subject of experiment [7] is Fusarium oxysporum. Briefly: Antimicrobial activity against Fusarium oxysporum at 0.3 uM after 72 hrs by microtiter assay. Format: functional. The method, boiled down:
as §1

Experiment [8] concerns Fusarium oxysporum. Briefly: Antimicrobial activity against Fusarium oxysporum at 3 uM after 72 hrs by microtiter assay. Format: functional. The method, boiled down: as §1
In experiment [9] the test system is Fusarium oxysporum. Briefly: Antimicrobial activity against Fusarium oxysporum at 0.3 uM after 48 hrs by microtiter assay. Format: functional. In a few lines:
as §1

In experiment [10] the test system is Fusarium solani. Briefly: Antimicrobial activity against Fusarium solani at 3 uM after 48 hrs by microtiter assay. Format: functional. In a few lines:
as §1

For experiment [11], the system named is Fusarium proliferatum. Briefly: Antimicrobial activity against Fusarium proliferatum at 30 uM after 48 hrs by microtiter assay. Format: functional. In a few lines:
as §1

Experiment [12] has as its system Fusarium oxysporum. Briefly: Antimicrobial activity against Fusarium oxysporum at 30 uM after 48 hrs by microtiter assay. Format: functional. In a few lines: as §1
Experiment [13] relates to Fusarium proliferatum. As to the kind of experiment: Antimicrobial activity against Fusarium proliferatum at 0.3 uM after 48 hrs by microtiter assay. Format: functional. In a few lines:
as §1

Experiment [14] concerns Fusarium solani. As to the kind of experiment: Antimicrobial activity against Fusarium solani at 30 uM after 72 hrs by microtiter assay. Format: functional. The method, boiled down:
as §1

For experiment [15], the system named is Fusarium solani. Briefly: Antimicrobial activity against Fusarium solani at 3 uM after 72 hrs by microtiter assay. Format: functional. The method, boiled down:
as §1

Experiment [16] concerns Fusarium solani. As to the kind of experiment: Antimicrobial activity against Fusarium solani at 30 uM after 48 hrs by microtiter assay. Format: functional. The method, boiled down: as §1
Experiment [17] has as its system Fusarium proliferatum. Briefly: Antimicrobial activity against Fusarium proliferatum at 3 uM after 48 hrs by microtiter assay. Format: functional. In a few lines:
as §1

The subject of experiment [18] is Fusarium proliferatum. Briefly: Antimicrobial activity against Fusarium proliferatum at 0.3 uM after 72 hrs by microtiter assay. Format: functional. The method, boiled down:
as §1

In experiment [19] the test system is Fusarium solani. As to the kind of experiment: Antimicrobial activity against Fusarium solani at 0.3 uM after 72 hrs by microtiter assay. Format: functional. The method, boiled down:
as §1

Experiment [20] concerns Fusarium oxysporum. Briefly: Antimicrobial activity against Fusarium oxysporum at 3 uM after 48 hrs by microtiter assay. Format: functional. The method, boiled down: as §1
For experiment [21], the system named is Fusarium solani. Briefly: Antimicrobial activity against Fusarium solani at 0.3 uM after 48 hrs by microtiter assay. Format: functional. The method, boiled down:
as §1

For experiment [22], the system named is Fusarium oxysporum. Briefly: Antimicrobial activity against Fusarium oxysporum at 30 uM after 72 hrs by microtiter assay. Format: functional. The method, boiled down: as §1

What is called IC50 is the concentration at which inhibition is half-maximal. Low readings indicate inhibition by little substance, high ones a need for much substance. For orientation: inhibition means how much of the control response was suppressed. For orientation: MIC means the smallest concentration in the dilution series that meets the test's criterion for growth inhibition. Broadly, the MBC is the smallest concentration meeting the test's criterion for killing. Read a high MBC as less potent killing.

≈ marks a conversion by molar mass, not a printed value. Bounds are passed on as bounds.

On to `C/C=C1\NC(=O)[C@H](Cc2ccccc2)NC(=O)[C@@H](C(C)C)NC(=O)[C@@H]([C@@H](C)CC)NC(=O)[C@H](NC(=O)[C@H](NC(=O)[C@H](CCCNCc2ccc(F)cc2)NC(=O)[C@H]2CCCN2C(=O)[C@H](NC(=O)[C@@H](NC(=O)[C@@H](NC(=O)[C@H](NC(=O)CCCC(C)C)C(C)C)[C@@H](C)O)C(C)C)C(C)C)[C@@H](C)CC)[C@@H](C)OC(=O)[C@H](C(C)C)NC1=O`, for which the concentration for half-maximal inhibition (IC50) in experiment [1] is greater than 12.6 µM; in experiment [2] it was 3.77 µM; in experiment [3] it was greater than 12.6 µM; in experiment [4], greater than 20 µM.
As for `C/C=C1\NC(=O)[C@H](Cc2ccccc2)NC(=O)[C@@H](C(C)C)NC(=O)[C@@H]([C@@H](C)CC)NC(=O)[C@H](NC(=O)[C@H](NC(=O)[C@H](CCCN(CCCCCC)CCCCCC)NC(=O)[C@H]2CCCN2C(=O)[C@H](NC(=O)[C@@H](NC(=O)[C@@H](NC(=O)[C@H](NC(=O)CCCC(C)C)C(C)C)[C@@H](C)O)C(C)C)C(C)C)[C@@H](C)CC)[C@@H](C)OC(=O)[C@H](C(C)C)NC1=O`, the IC50 in experiment [1] is greater than 12.2 µM; in experiment [2] it was 6.71 µM; in experiment [3] it was greater than 12.2 µM; in experiment [4] it was greater than 20 µM.
With `C/C=C1\NC(=O)[C@H](Cc2ccccc2)NC(=O)[C@@H](C(C)C)NC(=O)[C@@H]([C@@H](C)CC)NC(=O)[C@H](NC(=O)[C@H](NC(=O)[C@H](CCCN)NC(=O)[C@H]2CCCN2C(=O)[C@H](NC(=O)[C@@H](NC(=O)[C@@H](NC(=O)[C@H](NC(=O)CCCC(C)C)C(C)C)C(C)=O)C(C)C)C(C)C)[C@@H](C)CC)[C@@H](C)OC(=O)[C@H](C(C)C)NC1=O` [listing 1 of 2 here], the IC50 was greater than 13.6 µM in experiment [1], 4.34 µM in experiment [2], 12.4 µM in experiment [3] and greater than 20 µM in [4].
`C/C=C1\NC(=O)[C@H](Cc2ccccc2)NC(=O)[C@@H](C(C)C)NC(=O)[C@@H]([C@@H](C)CC)NC(=O)[C@H](NC(=O)[C@H](NC(=O)[C@H](CCCN)NC(=O)[C@H]2CCCN2C(=O)[C@H](NC(=O)[C@@H](NC(=O)[C@@H](NC(=O)[C@H](NC(=O)CCCC(C)C)C(C)C)C(C)=O)C(C)C)C(C)C)[C@@H](C)CC)[C@@H](C)OC(=O)[C@H](C(C)C)NC1=O` [listing 2 of 2 here]: the inhibition at 3 µM in experiment [5] came to 0%; in experiment [8], 0%; in [10], 0%; in experiment [15], 0%; in experiment [17] it was 5%; in [20], 1.8%. For the same molecule, the inhibition at 30 µM was determined as 73.2% in experiment [6]; 92.7% in experiment [11]; 91.9% in experiment [12]; 85.5% in experiment [14]; 90.6% in experiment [16]; 82.2% in [22]. In addition, the MFC in [1] is greater than 20 µM; in experiment [2], 20 µM (≈ 29.5 µg/mL); in experiment [3], greater than 20 µM. Also, the MIC was greater than 20 µM in [1], 10 µM (≈ 14.8 µg/mL) in [2], greater than 20 µM in experiment [3] and greater than 20 µM in [4]. The inhibition at 0.3 µM in [7] turned out to be 0%; in experiment [9], 1.8%; in experiment [13], 1.8%; in [18], 0%; in experiment [19], 0%; in [21], 0%. The same molecule displayed an MBC in experiment [4] greater than 20 µM.
Take `C/C=C1\NC(=O)[C@H](Cc2ccccc2)NC(=O)[C@@H](C(C)C)NC(=O)[C@@H]([C@@H](C)CC)NC(=O)[C@H](NC(=O)[C@H](NC(=O)[C@H](CCCNC(=O)c2cc3ccc(N(CC)CC)cc3oc2=O)NC(=O)[C@H]2CCCN2C(=O)[C@H](NC(=O)[C@@H](NC(=O)[C@@H](NC(=O)[C@H](NC(=O)CCCC(C)C)C(C)C)[C@@H](C)O)C(C)C)C(C)C)[C@@H](C)CC)[C@@H](C)OC(=O)[C@H](C(C)C)NC1=O`: the IC50 in experiment [1], in experiment [2], in experiment [3] and in [4] was greater than 11.6 µM throughout.
